Published values gathered from unrelated publications.
Compare with care: the assays were run in different laboratories.
Effect on: cell growth or viability

`COc1cc(-c2ncn(/C=C\C(=O)OC(C)C)n2)cc(C(F)(F)F)c1` has an IC50 of 83 nM (MEG-01; 72 h).
`CCCON(Cc1ccc(C(=O)NO)cc1)C(=O)Nc1ccc(N(C)C)cc1` has an IC50 of 13800 nM (HAL-01; ATP luminescence; 72 h).
`Nc1nc2sc(CCCCCCCc3ccc(C(=O)N[C@@H](CCC(=O)O)C(=O)O)cc3)cc2c(=O)[nH]1` has an IC50 of over 1000 nM (R2/PCFT4; 96 h; pH 7.2).
`COc1cc(Nc2nccc(-c3cnn4nc(OC)ccc34)n2)cc(C(F)(F)F)c1` gave an IC50 of 930 nM (HCC38; ATP luminescence).
The IC50 of `Nc1nc2sc(CCCCCCc3ccc(C(=O)N[C@@H](CCC(=O)O)C(=O)O)cc3)cc2c(=O)[nH]1` is reported as over 1000 nM (R2/PCFT4; 96 h; pH 7.2).
With `O=C(/C=C/C=C/c1ccc2c(c1)OCO2)N1CCCCC1` the IC50 was 41.6 µg/mL (HUVEC; MTT; 48 h).
With `Nc1nc2sc(CCCCCCCCc3ccc(C(=O)N[C@@H](CCC(=O)O)C(=O)O)cc3)cc2c(=O)[nH]1` the IC50 was over 1000 nM (R2/PCFT4; 96 h; pH 7.2).
`O=C(Nc1cccc2cccnc12)c1cnccn1` gave an IC50 of over 30000 nM (HFF-1; MTT).
With `C=CCNC1=C2C[C@@H](C)C[C@H](OC)[C@H](O)[C@@H](C)/C=C(\C)[C@H](OC(N)=O)[C@@H](OC)/C=C\C=C(/C)C(=O)NC(=CC1=O)C2=O` the IC50 was 1200 nM (HUVEC; MTT).
`CC(C)C[C@H](NC(=O)[C@H](Cc1ccccc1)NC(=O)c1cnccn1)B(O)O` gave an IC50 of 7.1 nM (Ishikawa; ATP luminescence).
`COc1cccc2c1C(=O)c1c(O)c3c(c(O)c1C2=O)C[C@@](O)(C(=O)CO)C[C@@H]3O[C@H]1C[C@H](N)[C@H](O)[C@H](C)O1` has an IC50 of 2 µg/mL (HUVEC; MTT; 48 h).
`Cn1cc(-c2ccc3c(c2)ncn3-c2ccc(CC(=O)Nc3cc(C(C)(C)C)on3)cc2)cn1` gave an IC50 of 34.4 nM (NIH3T3).
For `CCCCN(Cc1ccc(C(=O)NO)cc1)C(=O)Nc1ccccc1`, the IC50 was 9050 nM (HAL-01; ATP luminescence; 72 h).
The IC50 of `O=c1[nH]cc(F)c(=O)[nH]1` is reported as over 50000 nM (HUVEC; MTT; 48 h).
